Measurements taken from publication PMC3215888 (Cancer Chemotherapy and Pharmacology, 2011).
Like-named read-outs stand apart in the source and are kept apart here.

Experiments:
[1] = system: TC-32 Ewing sarcoma cell line; experiment: DIMSCAN in vitro testing, 96 h; format: cell-based; settings: for IC50: Homo sapiens, TC-32, 96 h
How it was run: (§1)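 Neuroblastoma and Ewing sarcoma lines, STR-verified and maintained as in the originators' reports. Exposed for 96 h to test compound (DMSO stock diluted in medium) at 1 nM–10 μM. Viable cells quantified by fluorescein diacetate fluorescence with DIMSCAN digital image microscopy. Absolute IC50 = concentration giving 50% growth inhibition vs controls. Relative IC50 = concentration giving 50% of the maximum inhibitory effect.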

[2] = system: SK-N-MC Ewing sarcoma cell line; experiment: DIMSCAN in vitro testing, 96 h; format: cell-based; settings: for IC50: Homo sapiens, 96 h
How it was run: as §1

[3] = system: CHLA-10 Ewing sarcoma cell line; experiment: DIMSCAN in vitro testing, 96 h; format: cell-based; settings: for IC50: 96 h
How it was run: as §1

[4] = system: CHLA-25 Ewing sarcoma cell line; experiment: DIMSCAN in vitro testing, 96 h; format: cell-based; settings: for IC50: 96 h
How it was run: as §1

[5] = system: COG-E-352 Ewing sarcoma cell line; experiment: DIMSCAN in vitro testing, 96 h; format: cell-based; settings: for IC50: 96 h
How it was run: as §1

[6] = system: CHLA-119 neuroblastoma cell line; experiment: DIMSCAN in vitro testing, 96 h; format: cell-based; settings: for IC50: Neuroblastoma cell, 96 h
How it was run: as §1

[7] = system: SK-N-BE(1) neuroblastoma cell line; experiment: DIMSCAN in vitro testing, 96 h; format: cell-based; settings: for IC50: Neuroblastoma cell, 96 h
[8] = system: SMS-KAN neuroblastoma cell line; experiment: DIMSCAN in vitro testing, 96 h; format: cell-based
[9] = system: SMS-KANR neuroblastoma cell line; experiment: DIMSCAN in vitro testing, 96 h; format: cell-based; settings: for IC50: Neuroblastoma cell, 96 h
[10] = system: SMS-LHN neuroblastoma cell line; experiment: DIMSCAN in vitro testing, 96 h; format: cell-based; settings: for IC50: Neuroblastoma cell, 96 h
How it was run: as §1

[11] = system: SMS-SAN neuroblastoma cell line; experiment: DIMSCAN in vitro testing, 96 h; format: cell-based; settings: for IC50: Neuroblastoma cell, 96 h
How it was run: as §1

[12] = system: NB-SD Neuroblastoma xenograft; format: in vivo, mice
How it was run: (§2)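 Female CB17 scid mice bearing subcutaneous tumors, 10 per group. Dosed by oral gavage twice daily, 5 days weekly for 6 weeks, at 20.8, 10.4, 5.2 or 2.6 mg/kg, in 10% 2-hydroxypropyl-β-cyclodextrin/1% sodium bicarbonate. Event = quadrupled tumor volume; EFS by Kaplan–Meier, exact log-rank test. Per-mouse scores PD/SD/PR (≥50% regression)/CR (<0.10 cm3)/MCR; group median reported. PR, CR and MCR count as objective responses.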

[13] = system: SK-N-AS Neuroblastoma xenograft; format: in vivo, mice; settings: 20.8 mg/kg
How it was run: as §2

[14] = system: ALL-19 ALL B-precursor xenograft; experiment: ALL xenograft; format: in vivo, mice
How it was run: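 Female NOD/scid mice inoculated intravenously with leukemia cells, 8 per group. Test compound suspended in 10% 2-hydroxypropyl-β-cyclodextrin/1% sodium bicarbonate in water. Given by oral gavage twice daily, 5 days weekly for 3 weeks, at 20.8, 10.4, 5.2 or 2.6 mg/kg. Blood %hCD45 of leukocytes tracked; event = hCD45 reaching 25%. EFS by Kaplan–Meier, exact log-rank vs controls. Median group response from individual scores.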

NB-1771 tumor xenograft = experiment: Pharmacodynamics: mitotic index; format: in vivo, mice; settings: single 20.8 mg/kg
How it was run: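 Single oral 20.8 mg/kg dose to mice bearing NB-1771 tumors. Tumors taken at 0, 2, 6, 8, 12 and 24 h (3 mice per time), formalin-fixed, paraffin-embedded. 5 μm sections immunofluorescently stained for MPM2 (1:100) and phospho-Ser10 histone H3 (1:25), 60 min at room temperature, DAPI counterstain. Five 40× images per slide; mitotic index = % cells positive for either marker; mean ± SD.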

Toxicity = format: in vivo, mice; settings: leukemia models at the MTD
How it was run: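 Deaths counted in control and treated arms of the xenograft efficacy studies (10 mice per solid tumor group, 8 per ALL group). A group would be excluded from analysis if mortality exceeded 25%.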

## COc1cc(Nc2ncc3c(n2)-c2ccc(Cl)cc2C(c2c(F)cccc2OC)=NC3)ccc1C(=O)O [MLN8237]
[1]; read-out: Absolute IC50
  IC50: 39 nM
[1]; read-out: Relative IC50
  IC50: 34 nM
[1]; TC-32, minimum T/C
  Ymin: 6.5%
[2]; read-out: Absolute IC50
  IC50: 72 nM
[2]; read-out: Relative IC50
  IC50: 66 nM
[2]; minimum T/C
  Ymin: 2.8%
[3]; read-out: Absolute IC50
  IC50: 60 nM
[3]; read-out: Relative IC50
  IC50: 56 nM
[3]; CHLA-10, minimum T/C
  Ymin: 4.7%
[4]; read-out: Absolute IC50
  IC50: 168 nM
[4]; read-out: Relative IC50
  IC50: 58 nM
[4]; CHLA-25, minimum T/C
  Ymin: 30.1%
[5]; read-out: Absolute IC50
  IC50: 43 nM
[5]; read-out: Relative IC50
  IC50: 35 nM
[5]; COG-E-352, minimum T/C
  Ymin: 11.4%
[6]; CHLA-119, minimum T/C
  Ymin: 0.5%
[6]; read-out: Absolute IC50
  IC50: 22 nM
[6]; read-out: Relative IC50
  IC50: 22 nM
[7]; read-out: Absolute IC50
  IC50: 28 nM
[7]; read-out: Relative IC50
  IC50: 24 nM
[7]; SK-N-BE(1), minimum T/C
  Ymin: 4.0%
[8]; read-out: Absolute IC50
  IC50: 34 nM
[8]; read-out: Relative IC50
  IC50: 32 nM
[9]; read-out: Absolute IC50
  IC50: 26 nM
[9]; read-out: Relative IC50
  IC50: 23 nM
[9]; SMS-KANR, minimum T/C
  Ymin: 11.4%
[10]; read-out: Absolute IC50
  IC50: 32 nM
[10]; read-out: Relative IC50
  IC50: 20 nM
[10]; SMS-LHN, minimum T/C
  Ymin: 25.1%
[11]; read-out: Absolute IC50
  IC50: 20 nM
[11]; read-out: Relative IC50
  IC50: 18 nM
[11]; SMS-SAN, minimum T/C
  Ymin: 5.9%
[12]; 2.6 mg/kg
  EFS T/C: 1.6
  EFS activity: Low
  Estimate of median time to event: 15.2 days
  Median group response: PD1 (if the TGD value ≤1.5, that mouse was considered PD1)
  Response activity: Low
  Tumor volume T/C: 0.59
  Median RTV/hCD45 at end of study: >4
[12]; 5.2 mg/kg
  EFS T/C: 2.2
  EFS activity: Int
  Estimate of median time to event: 20.9 days
  Median group response: PD2 (if the TGD value >1.5, the mouse was considered PD2)
  Response activity: Int
  Tumor volume T/C: 0.60
  Median RTV/hCD45 at end of study: >4
[12]; 10.4 mg/kg
  EFS T/C: 3.9
  EFS activity: Int
  Estimate of median time to event: 37.5 days
  Median group response: PD2 (if the TGD value >1.5, the mouse was considered PD2)
  Response activity: Int
  Tumor volume T/C: 0.50
  Median RTV/hCD45 at end of study: >4
[12]; 20.8 mg/kg
  EFS T/C: >4.4
  EFS activity: High
  Response activity: Int
  Tumor volume T/C: 0.47
  Median RTV/hCD45 at end of study: 0.9
[13]
  EFS T/C: 1.4
  EFS activity: Low
  Estimate of median time to event: 7.6 days
  Median group response: PD1 (if the TGD value ≤1.5, that mouse was considered PD1)
  Response activity: Low
  Tumor volume T/C: 0.71
[13]; RTV
  Median RTV/hCD45 at end of study: >4
[14]; 2.6 mg/kg
  EFS T/C: 1.0
  EFS activity: Low
  Estimate of median time to event: 2.6 days
  Median group response: PD1 (if the TGD value ≤1.5, that mouse was considered PD1)
  Response activity: Low
  Median RTV/hCD45 at end of study: >25%
[14]; 5.2 mg/kg
  EFS T/C: 9.2
  EFS activity: Int
  Estimate of median time to event: 22.9 days
  Median group response: PD2 (if the TGD value >1.5, the mouse was considered PD2)
  Response activity: Int
  Median RTV/hCD45 at end of study: >25%
[14]; 10.4 mg/kg
  EFS T/C: 14.9
  EFS activity: Int
  Estimate of median time to event: 37.2 days
  Response activity: High
  Median RTV/hCD45 at end of study: >25%
[14]; 20.8 mg/kg
  EFS T/C: 16.8
  EFS activity: Int
  Estimate of median time to event: 41.8 days
  Response activity: High
  Median RTV/hCD45 at end of study: >25%
NB-1771 tumor xenograft
  time of return of mitotic indices to baseline levels: 24 h
NB-1771 tumor xenograft; 20.8 mg/kg
  time of peak of mitotic indices / pharmacodynamic activity: 12 h
NB-1771 tumor xenograft; 6 h
  increase of mitotic indices (MPM2, pHistH3) within 6 h: approximately twofold
NB-1771 tumor xenograft; 12 h
  increase of mitotic indices (MPM2, pHistH3) at peak: three to fivefold
Toxicity
  mice that died in the treated arm: 5 of 24
